Measured values: the EternaBench riboswitch data

Test system: MS2 coat protein
Experiment: apparent Kd, MS2 coat protein; higher = weaker binding; RNA-MaP array; FMN 200 µM where present
Outline: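 Green signal from SNAP-549-labelled MS2 coat protein was normalised to red-channel RNA signal and to the median Fmax of control clusters. The protein was titrated from 0.7 or 1.5 nM, doubling to 3 µM, without and then with constant ligand, over designs transcribed by stalled E. coli RNA polymerase on Illumina sequencing-chip clusters, in 100 mM Tris-HCl pH 7.5, 80 mM KCl, 4 mM MgCl2, BSA, DTT, yeast tRNA and Tween-20. The apparent Kd is the median of filtered per-cluster binding-curve fits.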

[1] = designed as: ON switch for flavin mononucleotide, no ligand
[2] = ligand present: flavin mononucleotide, designed as: ON switch for flavin mononucleotide
[3] = designed as: OFF switch for flavin mononucleotide, no ligand
[4] = ligand present: flavin mononucleotide, designed as: OFF switch for flavin mononucleotide

Sequence	apparent Kd [1] [nM]	apparent Kd [2] [nM]	apparent Kd [3] [nM]	apparent Kd [4] [nM]
GCGCUUAUACAGAAGGCCAUAUACAUGAGGAUCACCCAUGUUACAUGGUGGAGGAUAUGUUAUUAAUUACAGGUAGAUGAGCGC	4.61	4.42		
GCGCUUAUACAGAAGGCCAUAUACAUGAGGAUCACCCAUGUUACAUGGUGGAGGAUAUGUUAUUUAUUACAGGUAGAUGAGCGC	4.71	5.32		
GCGCUUAUACAGAAGGCCAUAUACAUGAGGAUCACCCAUGUUAUUUGGUGGAGGAUAUGUUUUUUAUUACAGGUUGAUGAGCGC	7.58	6.52		
GCGGUCAACGUAGGAUAUCUUCAGCCACAGCGCAUUGCUGUACAUGAGGAUCACCCAUGUCCUGGAGAGAAGGACGGACGGCAG	123	34.2		
GCGUAAUAGGUGUAGCUAGUCAUUCAAGAAGGGUGAAGAACAUGAGGAUCACCCAUGUGGUUUAUACAGGAUAUUGAUAUACGC	363	90.4		
GCGUACAUAUCAGGAUAUCAUUGAAUGGAUUAACUCAGUGAAUACAUGAGGAUCACCCAUGUUCUUGAGAAGGGAUUACUACGC			21	96.5
GCGUAUUACGCAGGAUAUCCUUAUAUACAUGAGGAUCACCCAUGUUUUUUCGGAGAAGGGCGUAUGGGAUUUAAGAAUCAACAA	11.2	4.31		
GCGUAUUAGGUGUAGCUAGACAUUCAAGAAGGGUGAAGAACAUGAGGAUCACCCAUGUAGUUUUUACAGGAUAUUGAUAUACGC	356	20.4		
GCGUCAGAAUUAAUUGUGACAGGCAGAAGGCUAUAUCUUAUGUUAGACAUGAGGAUCACCCAUGUAGAGGAUAUGCAGUUACAC			7.77	17
GCGUCUCCUGUCAGGAUAUGCACCGGCUCGCCGGCGUAGAAGGGACAUGAGGAUCACCCAUGUGGUCUACACUU				339
GCGUGAUUGUAGAAGGUACAUGAAAAUAUUUAAUACCUCAAGUAACAUGAGGAUCACCCAUGUAGUAAGGAUAUACAUAUACGC	95	56.8		
GCGUUACAUGAGGAUCACCCAUGUGAGGAUAUGGUGCGGUAGUGUCCUGUCGCGUACUCCAGAAGGCGCGGGUG			137	240
GCUAGUGCAGGAUAUGCGUGGGAUGUUAUCCAUUUUCAUCUACAUGAGGAUCACCCAUGUAGAAGGGCACCCUU			29.3	110
GCUAUCGAACAGAAGGGACCGCGGCCGUGGCGGUCAGGAUAUGUAUGCAGUAGUGCCUACAUGAGGAUCACCCAUGUCCGCCGC	629	218		
GCUAUCGGGUGAGGAUAUAUGAUUGUGAUUAAAAUAGAAGGCAUCUCAGAAGACAUGAGGAUCACCCAUGUAGUUAAGAUGGCA	34.1	22.7		
GCUAUUACAGGAUAUCGUUGUUAUAACAUGAGGAUCACCCAUGUUCGGCUCGUGAUCCAGCGAGAAGGGUGGACGC			71.7	73
GCUCGAUGAGCUGUCUACAUGAGGAUCACCCAUGUAGAUGGGCAGGAUAUUUACGUGCUUUAUGUAGAGAAGGGCCCAUCGAGC		28.8		
GCUGCAAAGUAAGGAUAUGCCUAGGAAACCUAGGCAGAAGGUACAUGAGGAUCACCCAUGUUAACUCAAAGAGAAUAAAGCAGC			16.8	28.6
GCUGCAUAGGCAGGAUAUGCAAGAAUUGAAAUAAAAUAUAAUAAAUGAACAUGAGGAUCACCCAUGUAGAAGGGCCUGUGCAGU			20.8	21.4
GCUGCAUAGUCAGGAUAUGCAACAUAAUAUACAAAAUAGUAUAUUAUGACAUGAGGAUCACCCAUGUAGAAGGGACUGUGCAGU			19.3	19.9
GCUGGUCGAGGAUAUACGUGACGUGCUUCGGCACGAGGUCUACAUGAGGAUCACCCAUGUAGAAGGCGACCAGC			14.5	52.7

Sequence	apparent Kd [1] [nM]	apparent Kd [2] [nM]	apparent Kd [3] [nM]	apparent Kd [4] [nM]
GCUUUAUAGAUCCAUUUUAACAACAUGAGGAUCACCCAUGUGCAGGAUAUCGUUUGUUUUAUAUUCGAGAAGGGCAAAUUCAGC			32.5	77.6
GGAAAACAUGAGGAUCACCCAUGUGAGGAUAUCGAUGUCCAAAAACAAGUGCGGGACUCGAGAAGGCACUUGGA			35	23.2
GGAAAACAUGAGGAUCACCCAUGUGAGGAUAUCGAUGUCCAAAAACCCGUGCGGGACUCGAGAAGGCACUUGGA			43.1	57
GGAAAACAUGAGGAUCACCCAUGUGAGGAUAUCGAUGUCCAAAGAGAGGUGCGGGACUCGAGAAGGCACUUGGA			45.9	50.2
GGAAAACAUGAGGAUCACCCAUGUGAGGAUAUUGAAACAAACAAAACAAACAAACAAACAAGAAGGCACAGGAA			26.1	25.5
GGAAACUACGAGAAGGACAUGUGGUCCUUCAGUUACAUGAGGAUCACCCAUGUAGGAUAUCGUAGUUUCAGGAUCGUGAGAUCA			33.2	10.7
GGAAACUACGAGAAGGACAUGUGGUCCUUCAGUUACAUGAGGAUCACCCAUGUAGGAUAUCGUAGUUUCAGGAUCGUGAGAUCG			35.6	9.39
GGAACGAUCAUCAUUGAACAUGAGGAUCACCCAUGUACGAUGUAGGAUAUAUACCCGGUCAAGGUAUAGAAGGACAGGGUACAG			18.6	55.4
GGAAUAUUUACAGGAUAUCAUUUGUAAAUUCGAUGAGAAGGGUAGAUGUCUUACACGACUUGUUACAUGAGGAUCACCCAUGUU	43.3	33.3		
GGACAUGGGAAACCACAUGGAGAUAAGGAUAUAUAGAUGACAUGAGGAUCACCCAUGUAUGGCGAAUAGAAGGUAUGAGUGUGA	153	16.2		
GGACAUUUACAGAAGGGCAAAUUUUAUAUUGAAUAUUUAGUUCUGAUUUGCAGGAUAUGUUUUACAUGAGGAUCACCCAUGUCC	59.9	27.9		
GGACAUUUACAGAAGGGCAAUUUAUUUAUUGAUUAUUUAGUUCUGUUUUGCAGGAUAUGUAAUACAUGAGGAUCACCCAUGUCC	188	74		
GGACGAAGUGUGAGGAUAUGCUGGUCCUUGGAUCAGCAGAAGGCACAUGAGGAUCACCCAUGUGGUAAACGUCC			114	746
GGACGACACAUGAACAUGAGGAUCACCCAUGUAAAUUCUCAUGAGGAUAUGGAUCCUAAUUGGAUCCAGAAGGCGUGGUCGUCC	961	507		
GGACGGUUAGUGAGGAUAUGCUCUACCUCGGUAGAGCAGAAGGCACAUGAGGAUCACCCAUGUGAAAACUGUUC			16.6	21.2
GGACGUCAGAUUAACAUGAGGAUCACCCAUGUCUUUUGACAUGAGGAUAUCGAUCCUAAUUGGAUCGAGAAGGCAUGGACGUCC	1180	96.8		
GGACGUGUCGUUUACAUGAGGAUCACCCAUGUCGAUGGACAUGAGGAUAUGGAUCCGAAUCGGAUCCAGAAGGCAUGCACGUCC	85.3	18.9		
GGACUGGACUAGAAGGGUGAUGCGCUCGCAGACACAGGAUAUAGUCACAUGAGGAUCACCCAUGUCGGUCCAUGUAAAGAAACU	20.2	14.8		
GGACUUCCUGAGGAUAUUGUAUCACCUGAUUGAUAAGAAGGCAGAACAUGAGGAUCACCCAUGUGGGUACUCGG			136	125
GGAGACCUCACAGGAUAUGCUGGACUUUGUCCAGCAGAAGGGUGAAAACAUGAGGAUCACCCAUGUAUGGUCUCCAAAUUUAAA	200	13.2		
GGAGACCUCACAGGAUAUGCUGGACUUUGUCCAGCAGAAGGGUGACUAAACAUGAGGAUCACCCAUGUGGUCUCCAAAUUUAAU	740	68.2		
